For test [1], the target named is T1, Adrenergic receptor alpha-2 (Rattus norvegicus, UniProt P22086+P19328+P22909).
T1 sequence (P22086 whole entry): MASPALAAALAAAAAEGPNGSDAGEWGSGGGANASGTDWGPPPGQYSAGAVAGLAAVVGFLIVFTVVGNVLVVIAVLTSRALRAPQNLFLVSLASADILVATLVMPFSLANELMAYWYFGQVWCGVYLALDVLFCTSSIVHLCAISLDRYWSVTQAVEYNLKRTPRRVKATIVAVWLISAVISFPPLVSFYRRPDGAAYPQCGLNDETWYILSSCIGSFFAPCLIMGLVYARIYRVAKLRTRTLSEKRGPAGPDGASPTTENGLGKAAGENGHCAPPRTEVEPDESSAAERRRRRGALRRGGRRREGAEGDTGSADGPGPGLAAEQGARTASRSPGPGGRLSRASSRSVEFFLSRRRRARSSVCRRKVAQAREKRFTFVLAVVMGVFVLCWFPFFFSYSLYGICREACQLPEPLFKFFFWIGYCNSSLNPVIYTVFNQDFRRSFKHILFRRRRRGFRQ
T1 sequence (P19328 whole entry): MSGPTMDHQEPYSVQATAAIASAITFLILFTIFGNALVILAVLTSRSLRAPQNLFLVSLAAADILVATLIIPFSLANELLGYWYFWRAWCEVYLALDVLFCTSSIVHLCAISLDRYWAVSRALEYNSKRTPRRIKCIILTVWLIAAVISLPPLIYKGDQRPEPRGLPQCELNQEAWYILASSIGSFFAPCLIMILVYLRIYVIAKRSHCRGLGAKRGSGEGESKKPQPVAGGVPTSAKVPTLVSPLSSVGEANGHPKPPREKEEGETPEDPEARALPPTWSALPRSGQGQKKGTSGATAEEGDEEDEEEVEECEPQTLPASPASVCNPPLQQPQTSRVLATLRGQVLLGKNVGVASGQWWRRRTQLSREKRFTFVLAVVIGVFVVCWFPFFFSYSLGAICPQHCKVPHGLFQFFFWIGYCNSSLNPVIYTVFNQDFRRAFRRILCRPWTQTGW
T1 sequence (P22909 whole entry): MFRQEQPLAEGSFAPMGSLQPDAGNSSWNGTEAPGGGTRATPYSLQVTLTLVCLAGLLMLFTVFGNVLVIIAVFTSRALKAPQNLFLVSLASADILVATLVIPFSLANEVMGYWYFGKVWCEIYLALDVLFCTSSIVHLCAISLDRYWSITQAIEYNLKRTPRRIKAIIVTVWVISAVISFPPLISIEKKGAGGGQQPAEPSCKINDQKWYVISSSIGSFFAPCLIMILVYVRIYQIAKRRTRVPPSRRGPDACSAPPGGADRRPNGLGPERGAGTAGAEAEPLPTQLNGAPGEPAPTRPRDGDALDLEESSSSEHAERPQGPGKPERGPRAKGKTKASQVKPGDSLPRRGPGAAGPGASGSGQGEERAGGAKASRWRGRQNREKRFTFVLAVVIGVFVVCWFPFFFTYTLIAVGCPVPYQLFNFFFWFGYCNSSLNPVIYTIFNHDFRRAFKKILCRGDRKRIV
Briefly: Agonistic activity against alpha-2 adrenergic receptor in isolated, field -simulated vas deferens from rats. The test is classed as functional. In short, it runs like this:
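Field-stimulated vas deferens from Sprague-Dawley rats (250-350 g), pretreated with prazosin (78 nM). α2 agonism scored as inhibition of stimulation-induced contractions. […] Agonist activity confirmed by complete reversal of the inhibition by rauwolscine (280 nM).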

In test [2] the target is T2, Adrenergic receptor alpha-1 (Rattus norvegicus, UniProt P15823+P23944+P43140).
T2 sequence (P15823 whole entry): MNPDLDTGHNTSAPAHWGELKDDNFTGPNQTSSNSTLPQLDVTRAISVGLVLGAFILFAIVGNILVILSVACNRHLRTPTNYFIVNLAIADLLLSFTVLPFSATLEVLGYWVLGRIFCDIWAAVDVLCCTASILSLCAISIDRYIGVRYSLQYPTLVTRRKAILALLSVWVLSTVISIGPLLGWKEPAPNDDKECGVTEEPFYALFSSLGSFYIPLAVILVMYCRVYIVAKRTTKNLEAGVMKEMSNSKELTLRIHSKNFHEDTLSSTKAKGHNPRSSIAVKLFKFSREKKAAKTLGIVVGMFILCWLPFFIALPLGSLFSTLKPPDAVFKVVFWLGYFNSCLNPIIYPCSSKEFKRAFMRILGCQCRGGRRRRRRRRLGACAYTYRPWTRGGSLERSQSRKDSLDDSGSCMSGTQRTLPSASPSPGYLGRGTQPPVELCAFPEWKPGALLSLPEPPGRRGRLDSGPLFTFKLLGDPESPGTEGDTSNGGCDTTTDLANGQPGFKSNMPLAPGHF
T2 sequence (P23944 whole entry): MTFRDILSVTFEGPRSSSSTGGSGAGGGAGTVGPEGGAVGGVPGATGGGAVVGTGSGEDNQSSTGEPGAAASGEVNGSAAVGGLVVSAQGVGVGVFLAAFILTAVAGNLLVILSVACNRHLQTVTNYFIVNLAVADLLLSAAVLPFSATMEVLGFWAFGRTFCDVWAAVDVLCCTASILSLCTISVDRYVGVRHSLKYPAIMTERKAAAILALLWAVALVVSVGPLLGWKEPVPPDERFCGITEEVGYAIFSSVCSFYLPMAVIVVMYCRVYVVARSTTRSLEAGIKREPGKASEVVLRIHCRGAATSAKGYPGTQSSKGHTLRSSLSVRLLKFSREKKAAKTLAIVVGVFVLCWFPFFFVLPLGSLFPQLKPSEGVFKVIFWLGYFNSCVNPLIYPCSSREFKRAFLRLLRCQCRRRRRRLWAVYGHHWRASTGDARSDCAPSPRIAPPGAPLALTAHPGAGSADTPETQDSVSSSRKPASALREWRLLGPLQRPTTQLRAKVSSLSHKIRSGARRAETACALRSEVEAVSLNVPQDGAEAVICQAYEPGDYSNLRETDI
T2 sequence (P43140 whole entry): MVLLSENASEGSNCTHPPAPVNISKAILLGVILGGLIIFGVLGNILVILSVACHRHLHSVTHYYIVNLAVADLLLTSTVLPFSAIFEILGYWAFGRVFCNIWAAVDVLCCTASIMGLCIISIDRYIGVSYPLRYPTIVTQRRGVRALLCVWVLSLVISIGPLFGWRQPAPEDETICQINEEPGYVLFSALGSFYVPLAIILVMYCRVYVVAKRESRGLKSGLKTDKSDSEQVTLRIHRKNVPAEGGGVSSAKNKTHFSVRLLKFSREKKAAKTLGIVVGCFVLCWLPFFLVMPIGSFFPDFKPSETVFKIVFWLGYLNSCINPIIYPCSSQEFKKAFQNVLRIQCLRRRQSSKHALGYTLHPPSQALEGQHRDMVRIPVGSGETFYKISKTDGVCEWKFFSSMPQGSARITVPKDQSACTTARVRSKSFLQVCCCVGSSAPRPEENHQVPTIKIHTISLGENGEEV
The test is described as follows: Agonist activity against alpha-1 adrenergic receptor from rat vas deferens. The test is classed as functional.

In test [3] the target is T1, Adrenergic receptor alpha-2. The test is described as follows: Agonistic activity against alpha alpha-2 adrenergic receptor in isolated, field -simulated vas deferens from rats. The test is classed as functional.
The target in test [4] is T3, Alpha-2A adrenergic receptor (Bos taurus, UniProt Q28838).
T3 sequence (Q28838 whole entry): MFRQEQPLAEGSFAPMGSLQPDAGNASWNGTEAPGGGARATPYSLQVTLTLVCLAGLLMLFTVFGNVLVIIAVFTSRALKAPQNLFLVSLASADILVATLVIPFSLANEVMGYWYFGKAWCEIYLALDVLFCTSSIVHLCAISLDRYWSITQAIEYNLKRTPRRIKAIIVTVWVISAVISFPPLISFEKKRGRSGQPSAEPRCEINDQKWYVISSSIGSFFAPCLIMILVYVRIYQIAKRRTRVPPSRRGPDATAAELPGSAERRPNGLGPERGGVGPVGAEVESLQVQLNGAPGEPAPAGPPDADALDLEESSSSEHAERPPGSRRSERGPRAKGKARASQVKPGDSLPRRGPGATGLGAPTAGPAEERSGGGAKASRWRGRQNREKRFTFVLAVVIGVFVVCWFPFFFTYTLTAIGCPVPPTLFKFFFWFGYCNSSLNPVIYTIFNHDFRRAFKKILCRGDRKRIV
The test is described as follows: Binding affinity against alpha-2 adrenergic receptor from calf cerebral cortex, using [3H]clonidine as the radioligand. The test is classed as tissue-based.

Test [5] deals with Adrenergic receptor alpha-2 (Rattus norvegicus) (UniProt P22086+P19328+P22909). Briefly: Clonidine antagonistic activity against alpha-2 adrenergic receptor in isolated, field -simulated vas deferens from rats. The test is classed as functional. In short, it runs like this:
(§1)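 Field-stimulated vas deferens from Sprague-Dawley rats (250-350 g). pA2 estimated from one or two test-compound concentrations, with at least three tissues per concentration. Agonist challenged was clonidine for α2 and methoxamine for α1.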

Test [6] deals with T2, Adrenergic receptor alpha-1. The test is described as follows: Methoxamine antagonistic activity against alpha-1 adrenergic receptor in isolated, field -simulated vas deferens from rats. The test is classed as functional, tissue-based. In short, it runs like this: as §1

Each structure is given as a SMILES string.

Consider `Clc1ccccc1NCC1=NCCN1`, for which the EC50 (as a rule, the concentration needed to bring the measured effect to its halfway point) is 53 nM in test [1] and 50 nM in test [2].

On to `CCN(CC1=NCCN1)c1ccc(C)cc1`, for which the concentration for a half-maximal effect (EC50) was > 1000 nM in test [3] and 1600 nM in test [2]. Also, in test [4], the Ki (in general, a dissociation constant, usually derived from enzyme kinetics or from competition with a known ligand) was determined as 14 nM. The pA2 (as a rule, the negative logarithm of the molar antagonist concentration that doubles the agonist concentration needed for the same response) in test [5] is 7.1.

On to `Cc1ccc(N(CC2=NCCN2)C2CCCCC2)cc1`, for which the EC50 in test [3] and in test [2] was > 1000 nM in each case. Also, the pA2 in test [6] was 6; in test [5], 6.5. This compound also showed an inhibition constant (Ki) in test [4] of 70 nM.

On to `Cc1ccc(N(CC2=NCCN2)c2ccccc2)cc1`, for which the concentration giving a half-maximal response (EC50) in test [3] and in test [2] was > 1000 nM in each case. Also, the values for the pA2 in test [6] and in test [5] were 7.6 and 7.5, respectively.

In test [5], `Cc1ccc(N(CC2=NCCN2)c2cccc(O)c2)cc1` returned a pA2 of 7.8.

`Cc1ccc(NCC2=NCCN2)cc1`: the EC50 is > 2000 nM in test [3] and 340 nM in test [2]. In test [4], this compound showed a Ki of 14 nM. For the same compound, the pA2 in test [5] is 5.6.

As to `Oc1cccc(NCC2=NCCN2)c1`, the EC50 in test [3] was 74 nM; in test [2] it was 61 nM. Besides, the inhibition constant (Ki) in test [4] stood at 7.1 nM.

For the compound `Cc1ccc(N(C)CC2=NCCN2)cc1`, the EC50 in test [3] was > 2000 nM; in test [2], 300 nM. In test [4], affinity was put at a Ki of 3.3 nM. This compound had a pA2 in test [5] of 7.

The record behind these values is ChEMBL document CHEMBL1122419, “alpha-Adrenergic activities of some substituted 2-(aminomethyl)imidazolines” (J Med Chem, 1983).
